The values below come from ChEMBL document CHEMBL1136810, “Design and synthesis of plasmepsin I and plasmepsin II inhibitors with activity in Plasmodium falciparum-infected cultured human erythrocytes” (J Med Chem, 2003).

One test deals with Plasmepsin II (Plasmodium falciparum, UniProt P46925). Nature of the test: Binding affinity for Plasmodium falciparum plasmepsin-2. The method, boiled down: (§1)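 Fluorogenic protease assay in 100 mM sodium acetate pH 4.5 with 10% glycerol and 0.01% Tween 20. Pro-Plm II at 3 nM had its pro-sequence removed by 40 min preincubation at room temperature. Plm I was matched to similar activity. Pro-cathepsin D at 50 ng/mL was activated 20 min at 37 °C. Inhibitors in DMSO (1% final) were added before 3 μM DABCYL/EDANS peptide substrate. Fluorescence rise was read over 10 min. IC50 came from a competitive-isotherm fit and was converted to Ki using Km.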
Chain of Plasmepsin II (P46925 whole entry): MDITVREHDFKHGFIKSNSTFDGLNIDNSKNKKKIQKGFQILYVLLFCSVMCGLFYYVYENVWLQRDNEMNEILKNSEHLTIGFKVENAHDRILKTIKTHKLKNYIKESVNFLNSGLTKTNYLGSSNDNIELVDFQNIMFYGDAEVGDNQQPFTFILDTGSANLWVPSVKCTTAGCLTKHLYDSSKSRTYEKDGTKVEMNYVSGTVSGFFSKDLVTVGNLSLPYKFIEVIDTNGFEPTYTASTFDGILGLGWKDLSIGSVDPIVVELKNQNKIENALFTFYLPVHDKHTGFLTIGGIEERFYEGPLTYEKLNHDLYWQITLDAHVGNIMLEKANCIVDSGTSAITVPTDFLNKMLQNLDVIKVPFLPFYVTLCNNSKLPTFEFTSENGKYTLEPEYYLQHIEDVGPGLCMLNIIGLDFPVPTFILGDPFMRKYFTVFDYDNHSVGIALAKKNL

A further test concerns the target Cathepsin D (Homo sapiens, UniProt P07339). Nature of the test: In vitro binding affinity for human cathepsin D. The method, boiled down: as §1
The target in a further test is Plasmepsin I (Plasmodium falciparum, UniProt P39898). The test can be described thus: Binding affinity for Plasmodium falciparum plasmepsin-1. In a few lines: as §1
Chain of Plasmepsin I (P39898 whole entry): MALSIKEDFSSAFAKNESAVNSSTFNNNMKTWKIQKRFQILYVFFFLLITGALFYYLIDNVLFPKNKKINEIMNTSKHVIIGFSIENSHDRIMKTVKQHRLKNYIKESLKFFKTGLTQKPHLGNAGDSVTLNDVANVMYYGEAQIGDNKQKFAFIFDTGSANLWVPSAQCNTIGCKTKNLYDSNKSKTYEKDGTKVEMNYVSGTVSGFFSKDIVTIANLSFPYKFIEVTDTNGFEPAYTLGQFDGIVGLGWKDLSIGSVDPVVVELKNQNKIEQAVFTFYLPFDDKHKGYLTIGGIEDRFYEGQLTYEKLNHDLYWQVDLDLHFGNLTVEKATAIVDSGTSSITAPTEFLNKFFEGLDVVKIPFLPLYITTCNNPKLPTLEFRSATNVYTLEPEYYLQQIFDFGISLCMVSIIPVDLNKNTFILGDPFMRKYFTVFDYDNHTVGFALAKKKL
For test [1], the system named is Plasmodium falciparum. The test can be described thus: Percent inhibition against Plasmodium falciparum infected red blood cells at 5 uM. Format: functional.
In test [2] the test system is Plasmodium falciparum. The test can be described thus: Percent inhibition of Plasmodium falciparum in red blood cells at 5 uM. Format: functional.
In test [3] the test system is Plasmodium falciparum. Nature of the test: Effective dose against Plasmodium falciparum in red blood cells. It counts as functional. As to conditions: read-out: ED50 (the source's name).
The test system of test [4] is Plasmodium falciparum. The test can be described thus: Percent inhibition of Plasmodium falciparum in erythrocytes at 5 uM. It counts as functional.
In the next test the test system is Caco-2. The test can be described thus: Permeability in Caco-2 cells was determined. As to conditions: Homo sapiens. It counts as functional, cell-based. (In general: Caco-2 monolayers are a common model of the intestinal barrier.)

Chain of Cathepsin D (P07339 65-162 limits assumed): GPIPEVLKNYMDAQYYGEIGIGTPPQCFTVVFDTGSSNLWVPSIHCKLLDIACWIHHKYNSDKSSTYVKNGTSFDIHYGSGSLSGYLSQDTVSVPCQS
Chain of Cathepsin D (P07339 169-412 limits assumed): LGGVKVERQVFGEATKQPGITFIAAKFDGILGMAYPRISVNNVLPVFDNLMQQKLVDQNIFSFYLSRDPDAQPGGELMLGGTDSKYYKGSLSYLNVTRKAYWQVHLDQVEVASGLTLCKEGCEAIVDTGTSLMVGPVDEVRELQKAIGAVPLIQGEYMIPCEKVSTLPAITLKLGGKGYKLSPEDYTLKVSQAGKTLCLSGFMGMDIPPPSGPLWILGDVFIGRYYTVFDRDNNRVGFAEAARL

As a reminder, the Ki is the equilibrium dissociation constant of an inhibitor or competing ligand from its target. High values mean weaker binding, low ones tighter binding. For `Cc1ccc(-c2cccc(C[C@H](NC[C@H](O)[C@H](Cc3ccccc3)NC(=O)[C@@H](NC(=O)c3ccccn3)C(C)C)C(N)=O)c2)cc1`, the inhibitory constant (Ki) on Plasmepsin II was found to be 0.93 µM; at Cathepsin D, 1.9 µM; at Plasmepsin I it was 1.1 µM.
On to `CC(C)[C@H](NC(=O)c1ccccn1)C(=O)N[C@@H](Cc1ccccc1)[C@@H](O)CN1C(=O)NC(=O)[C@@H]1Cc1ccc(Br)cc1`, for which the values for the inhibition constant (Ki) on Plasmepsin II, on Cathepsin D and at Plasmepsin I were 1.9 µM, greater than 2 µM and greater than 2 µM, respectively.
As to `COc1ccccc1-c1cccc(C[C@H](NC[C@H](O)[C@H](Cc2ccccc2)NC(=O)[C@@H](NC(=O)c2ccccn2)C(C)C)C(N)=O)c1`, the results for the inhibition constant (Ki) at Plasmepsin II, on Cathepsin D and at Plasmepsin I were 1.43 µM, greater than 2 µM and 1.3 µM, respectively.
`CC(C)[C@H](NC(=O)c1ccccn1)C(=O)N[C@@H](Cc1ccccc1)[C@@H](O)CN[C@H](Cc1ccccc1)C(N)=O`: at Cathepsin D, the inhibitory constant (Ki) is greater than 2 µM.
For orientation: inhibition means the change of the read-out against control, counted positive when it falls. Higher therefore signals strong suppression. As for `CC(C)[C@H](NC(=O)c1ccccn1)C(=O)N[C@@H](Cc1ccccc1)[C@@H](O)CN[C@@H](Cc1ccc(Br)cc1)C(N)=O`, the inhibition at 5 µM in the test on Plasmodium falciparum [1] came to 35%. Also, the figures for the inhibition constant Ki on Plasmepsin II, at Cathepsin D and on Plasmepsin I were 0.54 µM, greater than 2 µM and 0.098 µM, respectively.
With `CC(C)[C@H](NC(=O)c1ccccn1)C(=O)N[C@@H](Cc1ccccc1)[C@@H](O)CN[C@@H](Cc1cccc(-c2ccccc2)c1)C(N)=O`, the Ki at Plasmepsin II was found to be 0.579 µM; on Cathepsin D it was 1.6 µM; at Plasmepsin I it was 1 µM.
As to `CC(C)[C@H](NC(=O)c1ccccn1)C(=O)N[C@@H](Cc1ccccc1)[C@@H](O)CN[C@@H](Cc1cccc(-c2cccc(N)c2)c1)C(N)=O`, at 5 µM the inhibition in the test with Plasmodium falciparum [2] was 69%. The Ki on Plasmepsin II is 0.129 µM; at Cathepsin D, greater than 2 µM; at Plasmepsin I, 0.53 µM.
As to `CC(C)[C@H](NC(=O)c1ccccn1)C(=O)N[C@@H](Cc1ccccc1)[C@@H](O)CN[C@H](C(N)=O)c1ccccc1`, the inhibition constant (Ki) at Plasmepsin II, at Cathepsin D and on Plasmepsin I was greater than 2 µM in each case.
As to `CC(C)[C@H](NC(=O)c1ccccn1)C(=O)N[C@@H](Cc1ccccc1)[C@@H](O)CN[C@@H](Cc1cccc(OS(=O)(=O)C(F)(F)F)c1)C(N)=O`, the Ki is greater than 2 µM at Plasmepsin II, 1.7 µM on Cathepsin D and 0.469 µM at Plasmepsin I.
On Plasmepsin II, `CC(C)C[C@H](NC(=O)[C@H](C)NC(=O)C[C@H](O)[C@H](Cc1ccccc1)NC(=O)[C@@H](NC(=O)c1ccccn1)C(C)C)C(N)=O` displayed an inhibition constant Ki of 0.00056 µM.
Consider `Cc1ccc(-c2ccc(C[C@H](NC[C@H](O)[C@H](Cc3ccccc3)NC(=O)[C@@H](NC(=O)c3ccccn3)C(C)C)C(N)=O)cc2)cc1`, for which the Ki on Plasmepsin II worked out at 0.121 µM; at Plasmepsin I it was 0.115 µM. Besides, the EC50 in the test with Plasmodium falciparum [3] is 1.6 µM.
Turning to `CC(C)[C@H](NC(=O)c1ccccn1)C(=O)N[C@@H](Cc1ccccc1)[C@@H](O)CN[C@@H](Cc1ccc(-c2cccc(N)c2)cc1)C(N)=O`, testing at 5 µM in the test with Plasmodium falciparum [4] gave an inhibition of 77%. Moreover, the figures for the Ki at Plasmepsin II and at Plasmepsin I were 0.15 µM and 0.063 µM, respectively.
On to `CC(C)[C@H](NC(=O)c1ccccn1)C(=O)N[C@@H](Cc1ccccc1)[C@@H](O)CN1C(=O)NC(=O)[C@@H]1Cc1ccc(-c2ccccc2)cc1`, for which the results for the inhibition constant (Ki) at Plasmepsin II, at Cathepsin D and at Plasmepsin I were 0.928 µM, greater than 2 µM and 2.05 µM, respectively.
Regarding `COc1ccccc1-c1ccc(C[C@H](NC[C@H](O)[C@H](Cc2ccccc2)NC(=O)[C@@H](NC(=O)c2ccccn2)C(C)C)C(N)=O)cc1`, the inhibition constant (Ki) on Plasmepsin II was determined as 0.379 µM; at Plasmepsin I, 0.437 µM.
For the compound `CC(C)C[C@H](NC[C@H](O)[C@H](Cc1ccccc1)NC(=O)[C@@H](NC(=O)c1ccccn1)C(C)C)C(N)=O`, the inhibition constant (Ki) at Cathepsin D was greater than 2.8 µM.
Take `CCCCNC(=O)C[C@H](O)[C@H](CC(C)C)NC(=O)[C@@H](NC(=O)Cc1ccc2ccccc2c1)C(C)CC` (stereo partly drawn): the values for the Ki at Plasmepsin II and on Cathepsin D were 0.05 µM and 0.32 µM, respectively.
The Papp is the rate of passage across a membrane or cell layer, normalised by area and donor concentration. Take `CC(C)[C@H](NC(=O)c1ccccn1)C(=O)N[C@@H](Cc1ccccc1)[C@@H](O)CN[C@@H](Cc1ccc(-c2ccccc2)cc1)C(N)=O`: in the test on Caco-2, the Papp came to 10.3 ×10⁻⁶ cm/s. The results for the Ki at Plasmepsin II, at Cathepsin D and on Plasmepsin I were 0.117 µM, greater than 2 µM and 0.068 µM, respectively.
As to `CC(C)[C@H](NC(=O)c1ccccn1)C(=O)N[C@@H](Cc1ccccc1)[C@@H](O)CN[C@@H](C)C(N)=O`, the inhibitory constant (Ki) at Plasmepsin II, on Cathepsin D and at Plasmepsin I was greater than 2 µM throughout.
`CC(C)C[C@H](NC[C@H](O)[C@H](Cc1ccccc1)NC(=O)c1ccccn1)C(N)=O`: the Ki on Plasmepsin II, at Cathepsin D and on Plasmepsin I was greater than 2 µM in each case.
The compound `CC(C)[C@H](NC(=O)c1ccccn1)C(=O)N[C@@H](Cc1ccccc1)[C@@H](O)CN[C@@H](Cc1ccccc1)C(N)=O` came in with an inhibition constant Ki on Cathepsin D greater than 2.8 µM.
